Reference: ChEMBL document CHEMBL5724801, “EUbOPEN Chemogenomics Library - Multiplex” (2024)
“And” between values parts separate entries of the source, which are not always exact repeats. Identical values can stand only once.

Test system: Fibroblast
Assay: Multiplex assay against human fibroblast
Format: toxicity, cell-based
Outline: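 Phenotypes for tubulin, mitochondrial mass and membrane permeability are expressed as per cents of healthy-nucleus cells. Cells were stained live at seeding with Hoechst33342, BioTracker Green Microtubule Cytoskeleton Dye, MitoTracker Red and Annexin V Alexa Fluor 680, then imaged after compound addition on a CQ1 microscope at 37°C and 5% CO2. Machine-learning gating in CellPathfinder separated Hoechst high-intensity objects from normal cells, divided normal cells by nuclear state (healthy, pyknosed, fragmented) and divided pyknosed cells into mitotic or apoptotic.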

[1] = 12 h, 1 µM, compound concentration 1 uM
[2] = 12 h, 10 µM, compound concentration 10 uM
[3] = 24 h, 1 µM, compound concentration 1 uM
[4] = 24 h, 10 µM, compound concentration 10 uM
[5] = 48 h, 1 µM, compound concentration 1 uM
[6] = 48 h, 10 µM, compound concentration 10 uM

C[C@@H]1C[C@H]2[C@@H]3CCC4=CC(=O)C=C[C@]4(C)[C@@]3(F)[C@@H](O)C[C@]2(C)[C@@]1(O)C(=O)CO [DEXAMETHASONE]
Population Apoptotic (%) [1]: 62% and 38%
Population Fragmented Nuclei (%) [1]: 18% and 30%
Population Healthy Nuclei (%) [1]: 66% and 48%
Population Hoechst High Intensity Objects (%) [1]: 7% and 3%
Population Membrane Permeable-Phenotype (%) [1]: 0% and 9%
Population Mitochondria Different-Phenotype (%) [1]: 2% and 4%
Population Mitotic Cells (%) [1]: 37% and 61%
Population Normal (%) [1]: 92% and 96%
Population Pyknosed Nuclei (%) [1]: 15% and 20%
Population Tubulin-Different-Phenotype (%) [1]: 26% and 52%
Population Apoptotic (%) [2]: 35% and 30%
Population Fragmented Nuclei (%) [2]: 20% and 24%
Population Healthy Nuclei (%) [2]: 65% and 52%
Population Hoechst High Intensity Objects (%) [2]: 2% and 6%
Population Membrane Permeable-Phenotype (%) [2]: 1% and 4%
Population Mitochondria Different-Phenotype (%) [2]: 5% and 2%
Population Mitotic Cells (%) [2]: 65% and 69%
Population Normal (%) [2]: 98% and 93%
Population Pyknosed Nuclei (%) [2]: 13% and 23%
Population Tubulin-Different-Phenotype (%) [2]: 22% and 53%
Population Apoptotic (%) [3]: 48% and 31%
Population Fragmented Nuclei (%) [3]: 14% and 29%
Population Healthy Nuclei (%) [3]: 68% and 50%
Population Hoechst High Intensity Objects (%) [3]: 5% and 6%
Population Membrane Permeable-Phenotype (%) [3]: 1% and 4%
Population Mitochondria Different-Phenotype (%) [3]: 3% and 1%
Population Mitotic Cells (%) [3]: 52% and 68%
Population Normal (%) [3]: 94% and 93%
Population Pyknosed Nuclei (%) [3]: 17% and 19%
Population Tubulin-Different-Phenotype (%) [3]: 26% and 53%
Population Apoptotic (%) [4]: 42% and 30%
Population Fragmented Nuclei (%) [4]: 15% and 30%
Population Healthy Nuclei (%) [4]: 65% and 44%
Population Hoechst High Intensity Objects (%) [4]: 3% and 6%
Population Membrane Permeable-Phenotype (%) [4]: 1% and 10%
Population Mitochondria Different-Phenotype (%) [4]: 6% and 2%
Population Mitotic Cells (%) [4]: 57% and 69%
Population Normal (%) [4]: 96% and 93%
Population Pyknosed Nuclei (%) [4]: 18% and 24%
Population Tubulin-Different-Phenotype (%) [4]: 22% and 45%
Population Apoptotic (%) [5]: 46% and 37%
Population Fragmented Nuclei (%) [5]: 22% and 38%
Population Healthy Nuclei (%) [5]: 52% and 46%
Population Hoechst High Intensity Objects (%) [5]: 6% and 4%
Population Membrane Permeable-Phenotype (%) [5]: 2% and 4%
Population Mitochondria Different-Phenotype (%) [5]: 4%
Population Mitotic Cells (%) [5]: 53% and 62%
Population Normal (%) [5]: 93% and 95%
Population Pyknosed Nuclei (%) [5]: 24% and 14%
Population Tubulin-Different-Phenotype (%) [5]: 34% and 53%
Population Apoptotic (%) [6]: 50% and 37%
Population Fragmented Nuclei (%) [6]: 22% and 36%
Population Healthy Nuclei (%) [6]: 55% and 43%
Population Hoechst High Intensity Objects (%) [6]: 4% and 7%
Population Membrane Permeable-Phenotype (%) [6]: 0% and 10%
Population Mitochondria Different-Phenotype (%) [6]: 7% and 0%
Population Mitotic Cells (%) [6]: 50% and 62%
Population Normal (%) [6]: 95% and 92%
Population Pyknosed Nuclei (%) [6]: 22% and 20%
Population Tubulin-Different-Phenotype (%) [6]: 19% and 39%
